Reference: ChEMBL document CHEMBL1148739, “Microwave-assisted ring opening of epoxides: a general route to the synthesis of 1-aminopropan-2-ols with anti malaria parasite activities” (J Med Chem, 2007)
The source made the active and inactive calls. The rule behind the calls is not given here.

How the values were obtained:
[1] = test system: Plasmodium falciparum; assay: Antimalarial activity against Plasmodium falciparum FCR3 after 72 hrs; type: functional, organism-based; conditions: FCR3, 72 h
Summary of the method: (§1)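 P. falciparum in continuous culture in 5% O+ erythrocytes, RPMI-1640 with 25 mM HEPES, 0.5% albumax, 2 mM L-glutamine, gentamicin; 37 °C, 5% CO2/5% O2/90% N2; sorbitol-synchronized. Ring stages seeded at 0.05% parasitemia, 1.5% hematocrit; 72 h with threefold serial dilutions from 100 µM. HRPII accumulation after freeze-thaw lysis read as percent of untreated controls; duplicates; IC50 from 72 h HRPII production.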

[2] = molecular target: T1, Aquaglyceroporin (Plasmodium falciparum) (UniProt Q8II36); assay: Inhibition of Plasmodium falciparum AQP expressed in BY4742-deltafpsl cells at 100 uM after 48 hrs; type: cell-based
T1 sequence (whole entry): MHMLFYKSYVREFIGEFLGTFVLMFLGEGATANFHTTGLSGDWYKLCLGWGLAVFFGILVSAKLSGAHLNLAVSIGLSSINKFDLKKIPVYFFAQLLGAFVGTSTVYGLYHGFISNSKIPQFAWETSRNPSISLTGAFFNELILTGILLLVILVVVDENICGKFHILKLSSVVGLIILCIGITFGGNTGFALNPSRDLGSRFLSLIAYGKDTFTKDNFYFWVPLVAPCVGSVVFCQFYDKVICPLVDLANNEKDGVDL
Summary of the method: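 BY4742Δfps1 yeast expressing PfAQP grown in 20 mM MES-buffered (pH 5.5) minimal YNB with 3% glucose, 0.1% proline, with or without 50 mM methylamine hydrochloride; compound at 100 µM, untreated cells as controls.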

[3] = test system: MONO-MAC-6; assay: Effect on cell viability in human MONO-MAC-6 cells at 100 uM after 24 hrs; type: functional, cell-based
Summary of the method: (§2)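 Cell lines kept at 37 °C in RPMI 1640 with L-glutamine and 10% fetal calf serum under 5% humidified CO2. Cell suspension (25 cells/µL) exposed to 100 µM compound for 24 h (one cell cycle) at 37 °C. Viability by Trypan Blue dye uptake; duplicates.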

[4] = test system: Plasmodium falciparum; assay: Antimalarial activity against Plasmodium falciparum 3D7 after 72 hrs; type: functional, organism-based; conditions: 3D7, 72 h; summary of the method: as §1
[5] = test system: NALM-6; assay: Effect on cell viability in human NALM6 cells at 100 uM after 24 hrs; type: functional, cell-based; summary of the method: as §2
[6] = test system: Jurkat; assay: Effect on cell viability in human Jurkat lymphoblastoid cells at 100 uM after 24 hrs; type: functional, cell-based; summary of the method: as §2

Row | Compound | IC50 [1] [µM] | Activity [2] | IC50 [4] [µM] | Activity [3] | Activity [5] | Activity [6]
1 | OC(CNCC1CC1)COCc1ccccc1 (stereo not drawn) | 8.4 | inactive |  |  |  | 
2 | CN(Cc1ccccc1)CC(O)CSCc1ccccc1 (stereo not drawn) | 16.3 |  | 9.3 | inactive | inactive | inactive
3 | CC(C)(C)NCC(O)COCc1ccccc1 (stereo not drawn) | 12.7 |  |  |  |  | 
4 | OC(CNC1CCCC1)COCc1ccccc1 (stereo not drawn) | 10.3 |  | 15.1 |  |  | 
5 | CCN(CC)CC(O)COCc1ccccc1 (stereo not drawn) | 28.1 |  |  |  |  | 
6 | OC(CNC1CCC1)COCc1ccccc1 (stereo not drawn) | 15.2 |  |  |  |  | 
7 | O[C@@H](CNC1CCCC1)COCc1ccccc1 | 5.9 |  | 5.1 |  |  | 
8 | CCN1CCCC1CNCC(O)COCc1ccccc1 (stereo not drawn) | 15.8 |  | 32.5 |  |  | 
9 | OC(COCc1ccccc1)CN1CCNCC1 (stereo not drawn) | 12.5 |  |  |  |  | 
10 | CN(Cc1ccccc1)CC(O)CCl (stereo not drawn) | 31 |  | 15.6 | inactive | inactive | inactive
11 | CN(Cc1ccccc1)CC(O)COCc1ccccc1 (stereo not drawn) | 2 | inactive | 47 |  |  | 
12 | CCN(Cc1ccccc1)CC(O)CN(C)Cc1ccccc1 (stereo not drawn) | 7.7 | inactive | 3.7 | inactive | inactive | inactive
13 | C=CCNCC(O)CCl (stereo not drawn) | 23.8 |  |  |  |  | 
14 | OC(CNc1ccccn1)COCc1ccccc1 (stereo not drawn) | 31.1 |  |  |  |  | 
15 | OC(CCl)CN1CCNCC1 (stereo not drawn) | 38.5 |  | 66 | inactive | inactive | inactive

The next lines start with results.

Row | IC50 [1] [µM] | Activity [2] | IC50 [4] [µM] | Compound | Activity [3] | Activity [5] | Activity [6]
16 | 20.2 |  |  | OC(COCc1ccccc1)CN1CCCC1 (stereo not drawn) |  |  | 
17 | 12.5 | inactive |  | OC(CNCc1ccccc1)COCc1ccccc1 (stereo not drawn) |  |  | 
18 | 0.7 | inactive |  | CCN(Cc1ccccc1)CC(O)COCc1ccccc1 (stereo not drawn) |  |  | 
19 | 7.7 |  |  | OC(CNCC1CCCO1)COCc1ccccc1 (stereo not drawn) |  |  | 
20 | 41.6 |  | 15.4 | CN(Cc1ccccc1)CC(O)CNCc1ccccc1 (stereo not drawn) |  |  | 
21 | 4.6 |  | 3.9 | O[C@H](CNC1CCCC1)COCc1ccccc1 |  |  | 
22 | 5.8 | inactive | 9.7 | OC(CNCc1cccs1)COCc1ccccc1 (stereo not drawn) | inactive | inactive | inactive
23 | 1.2 |  |  | OC(CNCCc1cccs1)COCc1ccccc1 (stereo not drawn) |  |  | 
24 | 3.4 |  |  | OC(CNCc1ccco1)COCc1ccccc1 (stereo not drawn) |  |  | 
25 | 43.9 |  | 43.5 | CN(Cc1ccccc1)CC(O)CN(C)Cc1ccccc1 |  |  | 
